Data reported in ChEMBL document CHEMBL2331541, “Small molecule antivirulents targeting the iron-regulated heme oxygenase (HemO) of P. aeruginosa” (J Med Chem, 2013).
pKd: −log10 of the molar value. In brackets after ≈: the same amount, converted by molar mass. Activity calls are given as the source filed them. The calls are words filed in the database; no cut-off is given here.

Key:
[1] = Binding affinity to Pseudomonas aeruginosa apo Heme oxygenase expressed in Escherichia coli BL21(DE3) assessed as decrease in tryptophan fluorescence
Outline: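 Apo-HemO held at 1 μM in 20 mM Tris-HCl (pH 7.5), titrated with inhibitor 0.05−500 μM. Excitation 295 nm, emission scanned 300−500 nm; fluorescence decrease at 330 nm used in 1/ΔA vs 1/[I] reciprocal plot, slope giving KD. Mean of three separate experiments.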

[2] = test system: Pseudomonas aeruginosa; test: Antimicrobial activity against Pseudomonas aeruginosa FRD1; format: functional
Outline: (§1)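 Strains grown from single colony 8 h at 37 °C in LB, diluted to OD600 0.05, incubated in LB alone or with 250−1500 μM compound. OD600 read at 6, 12 and 24 h, blank with matching inhibitor concentration subtracted. MIC50 averaged from three separate experiments.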

[3] = test system: Pseudomonas aeruginosa; test: Antimicrobial activity against Pseudomonas aeruginosa WR5; format: functional; outline: as §1
[4] = test system: Pseudomonas aeruginosa; test: Antimicrobial activity against Pseudomonas aeruginosa PAO1; format: functional; outline: as §1
[5] = test system: Pseudomonas aeruginosa; test: Binding affinity to Pseudomonas aeruginosa apo Heme oxygenase expressed in Escherichia coli BL21(DE3) assessed as shift in specific resonance at 4.2 mM after 2 hrs by chemical shift NMR analysis
Outline: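 15N-labeled apo-HemO at 1.2 mM (50 mM phosphate, 100 mM KCl, 95% H2O/5% D2O) with inhibitor at 0, 0.7, 1.05, 2.1 or 4.2 mM; inhibitor dissolved into protein 2 h at room temperature, centrifuged. 1H−15N TROSY-HSQC at 25 °C; combined shift Δppm = sqrt(ΔδHN² + (0.2·ΔδN)²).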

[6] = test system: Pseudomonas aeruginosa; test: Antimicrobial activity against Pseudomonas aeruginosa PAO1 infected in Caenorhabditis elegans glp-4(bn2) assessed as increase in host lifespan at 250 ug/ml; format: functional, organism-based
Outline: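 Synchronized glp-4(bn2) young adults (30) exposed 12 h to P. aeruginosa PAO1 lawn on PGS agar (peptone, NaCl, glucose, 0.15 M sorbitol), washed in M9, reseeded on E. coli OP50 PGS-agar plates containing inhibitor. Viability scored daily; death taken as no response to touch. Average of three experiments.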

[7] = test system: Pseudomonas aeruginosa; test: Antimicrobial activity against Pseudomonas aeruginosa PAO1 infected in Caenorhabditis elegans glp-4(bn2) assessed as reduction in CFU at 250 ug/ml by serial dilution method; format: functional, organism-based
Outline: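 Infected worms (PAO1, 12 h on PGS agar) moved to E. coli OP50 plates with inhibitor; at 24, 48, 72 and 96 h, 10 live worms washed three times in M9 with 1 mM sodium azide, disrupted with 1.0 mm silicon carbide beads by vortexing 1 min, debris pelleted, lysate serially diluted and plated on PIA for cfu. Uninfected and untreated infected worms as controls.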

[8] = test system: Pseudomonas aeruginosa; test: Binding affinity to Pseudomonas aeruginosa apo Heme oxygenase expressed in Escherichia coli BL21(DE3) after 4 hrs by STD-NMR analysis
Outline: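 STD-NMR at 25 °C, 500 MHz: inhibitor-saturated solution (50 mM sodium phosphate, 100 mM NaCl, D2O, pH 7.4, stood about 4 h, centrifuged) mixed with 3−4 μM HemO; inhibitor about 5 mM by TSP reference. Selective saturation 2 s via 50 ms Gaussian pulses; repeated with 10 s interscan delay. Strongest-saturated proton set to 100%.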

MIC50 [2]	MIC50 [3]	MIC50 [4]	Activity [5]	Activity [8]	Structure (SMILES)	pKd [1]	Activity [6]	Activity [7]
750 µg/mL (≈ 2650 µM)	800 µg/mL (≈ 2820 µM)	1000 µg/mL (≈ 3530 µM)			O=C(O)/C=C/C(=O)Nc1ccc(Oc2ccccc2)cc1	4.53		
190 µg/mL (≈ 926 µM)	210 µg/mL (≈ 1020 µM)	250 µg/mL (≈ 1220 µM)	Active	Active	CN(C)c1ccc(/C=N/NC(=N)N)cc1	4.51	Active	Active
950 µg/mL (≈ 3370 µM)	1100 µg/mL (≈ 3900 µM)	1200 µg/mL (≈ 4250 µM)	Active	Active	O=C(O)/C=C/C(=O)Nc1ccc(Nc2ccccc2)cc1	4.74	Active	
